The text below walks through data of ChEMBL document CHEMBL1154198, “Chemical genetics of Plasmodium falciparum” (Nature, 2010).

Data set [1] concerns Plasmodium falciparum. The data set can be described thus: ST_JUDE: Plasmodium falciparum 3D7 EC50 (uM) as measured by SYBR green dye. The data set is classed as functional, organism-based.
Data set [2] has as its system Plasmodium falciparum. Briefly: ST_JUDE: Plasmodium falciparum K1 EC50 (uM) as measured by SYBR green dye. The data set is classed as functional, organism-based.
For data set [3], the system named is Plasmodium falciparum. Briefly: ST_JUDE: Cytotoxicity against Plasmodium falciparum 3D7. The data set is classed as functional, organism-based. The procedure, abridged: (§1)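 Asexual P. falciparum grown in human erythrocytes, exposed to compounds for 72 h, and growth read as the DNA quantity in treated versus control cultures. Dose-response run at 12 concentrations from 10 μM to 5 nM.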

Data set [4] concerns Plasmodium falciparum. Briefly: ST_JUDE: Cytotoxicity against Plasmodium falciparum K1. The data set is classed as functional, organism-based. In a few lines: as §1
Data set [5] has as its system Plasmodium falciparum. The data set can be described thus: ST_JUDE: Cytotoxicity against Plasmodium falciparum V1/S. The data set is classed as functional, organism-based.
Data set [6] has as its system Toxoplasma gondii. The data set can be described thus: ST_JUDE: Growth inhibition of to Toxoplasma gondii, in human U-2OS cells, as measured by luciferase. Format: functional, organism-based. Conditions: RH, U2OS. In a few lines:
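T. gondii parasites engineered to express luciferase; drug sensitivity read by luminescence.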

For data set [7], the system named is Trypanosoma brucei. The data set can be described thus: ST_JUDE: Cytotoxicity using luciferase to measure ATP as an indicator of the viability of Trypanosoma brucei. The data set is classed as functional, organism-based.
Data set [8] has as its system Leishmania major. The data set can be described thus: ST_JUDE: Cytotoxicity using Alamar Blue to measure viability of Leishmania major. Format: functional, organism-based. The procedure, abridged: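 L. major promastigotes; drug susceptibility read with Alamar Blue.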
Background: Alamar Blue is a resazurin reagent that responds to reducing activity.

Data set [9] is described as follows: ST_JUDE: Cytotoxicity using luciferase to measure ATP as an indicator of the viability of human foreskin fibroblast cells (BJ). The data set is classed as toxicity, cell-based.
Data set [10] can be described thus: ST_JUDE: Cytotoxicity using luciferase to measure ATP as an indicator of the viability of human epithelial hepatocellular carcinoma cells (HepG2). Format: toxicity, cell-based.
The nature of data set [11]: ST_JUDE: Cytotoxicity using luciferase to measure ATP as an indicator of the viability of human epithelial embryonic kidney cells (HEK293). The data set is classed as toxicity, cell-based.
The nature of data set [12]: ST_JUDE: Cytotoxicity using luciferase to measure ATP as an indicator of the viability of human Burkitt''s lymphoma lymphoblast cells (Raji). Format: toxicity, cell-based.
Data set [13] relates to Plasmodium falciparum. The data set can be described thus: ST_JUDE: Cytotoxicity against Plasmodium falciparum Dd2. Format: functional, organism-based.
For data set [14], the system named is Plasmodium falciparum. The data set can be described thus: ST_JUDE: Cytotoxicity against Plasmodium falciparum W2. The data set is classed as functional, organism-based.
The subject of data set [15] is Plasmodium falciparum. Briefly: ST_JUDE: Cytotoxicity against Plasmodium falciparum SB-A6. The data set is classed as functional, organism-based.
Data set [16] deals with Plasmodium falciparum. Briefly: ST_JUDE: Cytotoxicity against Plasmodium falciparum D10 transfected with yeast DHOD. The data set is classed as functional, organism-based.

Usually EC50 stands for the concentration needed to bring the measured effect to its halfway point. A high value points to lower potency in that assay. In the case of `Cc1ccc2c(c1)N(C)/C(=C/c1cccc[n+]1C)S2`, the EC50 was 247 nM in [1]; 179 nM in [2]; 588 nM in [3]; 675 nM in data set [4]; 566 nM in data set [5]; more than 12600 nM in [6]. Besides, the concentration giving a half-maximal response (EC50) in data set [7] was 1050 nM; in data set [8], 10.7 nM; in data set [9] it was more than 23000 nM; in data set [10] it was more than 23000 nM; in [11] it was more than 23000 nM; in data set [12] it was 2180 nM. Moreover, the EC50 in [13] came to 646 nM; in [14], 1110 nM; in data set [15], 1030 nM; in [16], 859 nM.

For `CCOc1ccc(/C=C2\Oc3c(ccc(O)c3CN3CCCCC3)C2=O)cc1`, the EC50 in data set [1] was 1290 nM; in data set [2], 467 nM; in data set [3], 1770 nM; in [4], 500 nM; in data set [5] it was 1180 nM; in data set [6], more than 25800 nM. The concentration giving a half-maximal response (EC50) was more than 45200 nM in data set [7]; more than 20200 nM in data set [8]; more than 47100 nM in data set [9]; more than 47100 nM in [10]; more than 47100 nM in data set [11]; more than 47100 nM in [12]. Moreover, the concentration giving a half-maximal response (EC50) in data set [13] is 2140 nM; in data set [14], 1150 nM; in [15] it was 3390 nM; in [16], 1850 nM.

With `CO/C(O)=C1\C(C)=NC2=C(C(=O)CC(c3ccc(OC)c(OC)c3)C2)C1c1ccccc1F` (stereo not given), the EC50 in data set [1] is 504 nM; in data set [2] it was 433 nM; in [3], 427 nM; in [4] it was 412 nM; in [5], 911 nM; in data set [6], more than 24500 nM. The EC50 in data set [7] is more than 42900 nM; in data set [8], more than 19200 nM; in data set [9] it was more than 44800 nM; in [10] it was more than 44800 nM; in data set [11] it was more than 44800 nM; in data set [12], more than 44800 nM. Further, the EC50 was determined as 766 nM in data set [13], 296 nM in data set [14], 556 nM in [15] and 746 nM in data set [16].

Turning to `CO/C(O)=C1\C(C)=NC2=C(C(=O)CC(c3ccc(OC)c(OC)c3)C2)C1c1ccc(F)cc1` (stereo not given), the EC50 is 122 nM in data set [1]; 108 nM in data set [2]; 236 nM in data set [3]; 272 nM in data set [4]; 409 nM in data set [5]; more than 25300 nM in [6]. Besides, the EC50 in data set [7] is 25200 nM; in data set [8] it was more than 19800 nM; in [9], more than 46300 nM; in data set [10], more than 46300 nM; in data set [11], more than 46300 nM; in data set [12] it was more than 46300 nM. Further, the concentration for a half-maximal effect (EC50) stood at 456 nM in data set [13], 208 nM in [14], 178 nM in data set [15] and 182 nM in data set [16].

With `CN(C(=O)c1cc2c(s1)-c1ccccc1S(=O)(=O)C2)c1cccc(C(F)(F)F)c1`, the 50% effective concentration (EC50) in [1] is 744 nM; in data set [2] it was 1250 nM; in [3], 350 nM; in data set [4] it was 356 nM; in data set [5], 684 nM; in data set [6], more than 22400 nM. In addition, the half-maximal effective concentration (EC50) in data set [7] is 18100 nM; in data set [8] it was more than 17500 nM; in data set [9], more than 40800 nM; in [10] it was more than 40800 nM; in data set [11] it was more than 40800 nM; in [12], more than 40800 nM. In addition, the 50% effective concentration (EC50) in data set [13] amounted to 335 nM; in data set [14], 116 nM; in data set [15] it was 414 nM; in [16] it was 431 nM.

For the compound `CCn1nc(-c2ccc(C(F)(F)F)cc2)nc2c(=O)n(C)c(=O)nc1-2`, the 50% effective concentration (EC50) in [1] was 779 nM; in [2], 1370 nM; in data set [3] it was 402 nM; in [4], 246 nM; in data set [5], 225 nM; in [6], more than 27400 nM. For the same compound, the EC50 is more than 48000 nM in data set [7]; more than 21400 nM in data set [8]; more than 50100 nM in data set [9]; 2870 nM in data set [10]; more than 50100 nM in [11]; more than 50100 nM in [12]. For the same compound, the EC50 in data set [13] came out at 4550 nM; in data set [14], 90.4 nM; in data set [15], 1300 nM; in [16], 613 nM.

Regarding `CCCCCOc1ccc(N(C(C)=O)C2=C(N3CCCCC3)C(=O)c3ccccc3C2=O)cc1`, the concentration for a half-maximal effect (EC50) in [1] is 728 nM; in data set [2], 371 nM; in data set [3], 193 nM; in data set [4] it was 129 nM; in data set [5] it was 114 nM; in [6], more than 16100 nM. The EC50 in data set [7] was 4140 nM; in [8], more than 12600 nM; in data set [9] it was more than 29300 nM; in [10], 9760 nM; in [11] it was more than 29300 nM; in data set [12], 4100 nM. Besides, the EC50 turned out to be 754 nM in data set [13], 386 nM in [14], 110 nM in data set [15] and 61.5 nM in data set [16].

As to `CC(C)CN1C(=O)c2ccccc2C(C(=O)Nc2cccc(C(F)(F)F)c2)C1c1cccs1` (stereo not given), the concentration giving a half-maximal response (EC50) is more than 25900 nM in data set [6]; 3300 nM in data set [7]; more than 20200 nM in data set [8]; more than 47200 nM in [9]; 37700 nM in [10]; more than 47200 nM in data set [11]. In data set [12], the EC50 is more than 47200 nM.

As to `C=CCN1C=CC=C/C1=C\c1sc2ccccc2[n+]1C`, the concentration giving a half-maximal response (EC50) was 1990 nM in data set [1]; 1200 nM in data set [2]; 1190 nM in data set [3]; 940 nM in [4]; more than 9080 nM in [5]; more than 19400 nM in [6]. The EC50 is 10700 nM in data set [7]; 50.3 nM in [8]; more than 35400 nM in data set [9]; more than 35400 nM in [10]; more than 35400 nM in data set [11]; 8340 nM in data set [12]. The EC50 in data set [14] stood at 6160 nM; in data set [15], 2980 nM; in data set [16], 5690 nM.

For `O=[N+]([O-])c1ccc2c(c1)c1ccccc1n2Cc1ccccc1O`, the concentration giving a half-maximal response (EC50) in data set [1] is 1260 nM; in data set [2], 1250 nM; in data set [3] it was 1300 nM; in [4] it was 1070 nM; in data set [5], more than 9060 nM; in data set [6] it was more than 19300 nM. Further, the EC50 in [7] was 24500 nM; in data set [8], more than 15100 nM; in data set [9], more than 35300 nM; in data set [10], more than 35300 nM; in [11], more than 35300 nM; in data set [12], 18200 nM. Also, the concentration giving a half-maximal response (EC50) is 3700 nM in data set [14], 2320 nM in [15] and 1800 nM in data set [16].

Consider `COc1cccc(NC(=O)C2c3ccccc3C(=O)N(CC(C)C)C2c2cccs2)c1` (stereo not given), for which the half-maximal effective concentration (EC50) in data set [1] was 175 nM; in data set [6], more than 22300 nM; in data set [7] it was 7540 nM; in [8], more than 17500 nM; in data set [9], more than 40800 nM; in data set [10], more than 40800 nM. Moreover, the EC50 in data set [11] and in [12] was more than 40800 nM each time.

In the case of `CCCc1cc(O)nc(-n2nc(C)cc2NC(=O)COc2ccc(OC)cc2)n1`, the concentration giving a half-maximal response (EC50) in data set [1] and in [2] was more than 15000 nM throughout.

In the case of `Cc1ccc2oc(-c3cccc(NC(=O)C(Cl)(Cl)Cl)c3C)nc2c1`, the EC50 in [1] is more than 15000 nM; in [2], 1590 nM.

For `CCOCCCn1c(=N)c(C(=O)NCc2cccnc2)cc2c(=O)n3cccc(C)c3nc21`, the concentration for a half-maximal effect (EC50) in data set [1] and in data set [2] was more than 15000 nM throughout.

For `O=C(O)c1cccc(NC2=C(N3CCCCC3)C(=O)c3ccccc3C2=O)c1`, the results for the concentration giving a half-maximal response (EC50) in [1] and in data set [2] were more than 15000 nM and 4820 nM, respectively.
